Laboratory results as given in article PMC11168086 (RSC Advances, 2024).
≈ marks a conversion by molar mass, not a printed value.

What was measured:
[1] = system: HeLa (cervical cancers) cells; experiment: MTT antiproliferative assay, HeLa; assay type: cell-based, human; conditions: for IC50: Homo sapiens, 72 h
Method in brief: (§1)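 Cells from ECACC were grown in MEM with 10% FBS, non-essential amino acids and penicillin-streptomycin, at 37 °C and 5% CO2. Cells were seeded at 5000 per well, left overnight, then exposed to test compound 72 h. MTT was added for 4 h, and formazan was dissolved in DMSO (60 min, 37 °C) and read at 545 nm. Compounds giving >50% inhibition at 10 μM were rerun over 0.1–30 μM for IC50. Two independent experiments used five wells each, with cisplatin as positive control.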

[2] = system: MCF7 (breast cancer) cells; experiment: MTT antiproliferative assay, MCF7; assay type: cell-based, human; conditions: for IC50: MCF-7, MTT, 72 h; for Lipophilic efficiency (LipE = pIC50 – logP): MCF-7
Method in brief: as §1

[3] = system: MDA-MB-231 (breast cancer) cells; experiment: MTT antiproliferative assay, MDA-MB-231; assay type: cell-based, human; conditions: for IC50: Homo sapiens, MDA-MB-231, 72 h, MDA-MB-231, MTT, 72 h; for Lipophilic efficiency (LipE = pIC50 – logP): MDA-MB-231
Method in brief: as §1

[4] = system: A2780 (ovarian cancer) cells; experiment: MTT antiproliferative assay, A2780; assay type: cell-based, human; conditions: for Lipophilic efficiency (LipE = pIC50 – logP): A2780; for IC50: Homo sapiens, A2780, 72 h
Method in brief: as §1

[5] = Kinetic aqueous solubility; assay type: physicochemical; conditions: PBS buffer, pH 7.4, aqueous buffer, kinetic from dmso stock
Method in brief: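 10 mM DMSO stocks were diluted into PBS pH 7.4 to a 500 μM target and shaken 2 h at room temperature. Samples were vacuum-filtered, diluted with acetonitrile to prevent precipitation, and scanned by UV-vis over 250–500 nm. Concentration was derived from a 3-point calibration at each compound's λmax.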

[6] = Intestinal-specific PAMPA; assay type: in vitro ADME; conditions: pH 6.5
Method in brief: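 Donor solutions at nominal 500 μM came from 10 mM DMSO stocks diluted in phosphate donor buffer, pH 6.5. The acceptor buffer held 5% DMSO. The membrane was phosphatidylcholine plus cholesterol in chloroform/dodecane/hexane (5:25:70 v/v). Plates were incubated 4 h at 37 °C, covered. Acceptor UV-vis absorbance was read over 250–500 nm. Pa was calculated by the Wohnsland–Faller equation from acceptor versus equilibrium absorbance at λmax.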

IC50 [1]	IC50 ([2]; Homo sapiens, MCF7, 72 h)	IC50 [2]	IC50 [3]	IC50 [4]	solubility kinetic at 2 h [5]	Papp at 4 h, 500 μM [6]	Compound	Lipophilic efficiency (LipE = pIC50 – logP) [1]	Lipophilic efficiency (LipE = pIC50 – logP) [2]	Lipophilic efficiency (LipE = pIC50 – logP) [3]	Lipophilic efficiency (LipE = pIC50 – logP) [4]
2900 nM	< 1000 nM	840 nM	1800 nM	2300 nM	122 ± 4.5 µM (≈ 64.4 µg/mL)	33.3 ± 3 ×10⁻⁶ cm/s	C[C@@H]1CC[C@@H]([C@](O)(CNCc2ccc(F)cc2)COCc2ccc(F)cc2)[C@H](OCc2ccc(F)cc2)C1 [Compound 45a]	−1.23	−0.69	−1.02	−1.12
11600 nM	7000 nM	–	16700 nM	12300 nM	38.7 ± 2 µM (≈ 14.6 µg/mL)	39.3 ± 4.2 ×10⁻⁶ cm/s	C[C@@H]1CC[C@@H]([C@](C)(O)Cn2cnc3ccccc32)[C@H](OCc2ccccc2)C1 [Compound 15a]	–	0.02	–	–
2000 nM	1400 nM	–	1700 nM	1300 nM	107 ± 2.6 µM (≈ 60.3 µg/mL)	23.7 ± 3.8 ×10⁻⁶ cm/s	COc1ccc(CNC[C@](O)(COCc2ccc(OC)cc2)[C@@H]2CC[C@@H](C)C[C@H]2OCc2ccc(OC)cc2)cc1 [Compound 52a]	−0.57	−0.43	−0.50	−0.40
